Rev-erbA mod = Rev-erb alpha (human) modulation; P20393; Rev-erbα–FITC-DNA binding, fluorescence polarization, 90 min; activity, % at 10 µM; 370,000 compounds, 0.79% hits; AID 1259318;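 active = activity above about 14%, limit read from the data; passing the limit was not always enough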;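 note: 0% = DMSO wells with 35 nM protein and 100% = DMSO wells with 750 nM protein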
PG9 Ab binder = binds the HIV-1 gp120 antibody PG9 | 360,000 compounds, 0.43% hits | inhibition, % at 6.7 µM | TR-FRET gp120-PG9 antibody binding; in the data active = inhibition above about 8.5%
NR2E3 ag-1 = activates human photoreceptor nuclear receptor NR2E3; Q9Y5X4; GST-NR2E3/biotin-RetCOR TR-FRET, 1536-well; inhibition of corepressor binding, % at 4.78 µM; 320,000 compounds, 0.12% hits; AID 2300;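 active = percent inhibition above the cutoff of mean plus 3 SD of all tested compounds, set per screening campaign, cut at about 20% in these data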;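 note: 0% = DMSO wells and 100% = biotin wells as full block of FRET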
Target sequence (Q9Y5X4 whole entry, looked up): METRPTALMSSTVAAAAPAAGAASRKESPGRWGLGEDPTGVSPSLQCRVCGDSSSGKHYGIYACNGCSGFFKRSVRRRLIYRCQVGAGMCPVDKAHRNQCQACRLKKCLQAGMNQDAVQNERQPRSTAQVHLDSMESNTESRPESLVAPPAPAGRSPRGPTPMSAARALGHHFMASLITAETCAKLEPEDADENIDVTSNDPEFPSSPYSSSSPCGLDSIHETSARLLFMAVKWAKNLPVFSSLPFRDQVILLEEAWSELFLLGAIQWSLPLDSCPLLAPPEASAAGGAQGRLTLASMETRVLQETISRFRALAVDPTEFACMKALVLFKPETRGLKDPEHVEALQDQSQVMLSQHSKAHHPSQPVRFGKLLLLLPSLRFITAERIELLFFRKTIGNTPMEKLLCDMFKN
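System: GST-NR2E3 and biotin-RetCOR proteins; probe or stimulus: 7 nM biotin-RetCOR; doses: compound at 4.8 µM, single dose; schedule: Compound–protein incubation for 5 h at 4 °C; detection: time-resolved FRET; read-out: percent inhibition; controls: biotin wells as high control, 0.6% DMSO wells as low control; format: 1536-well plates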
NR2E3 ag-2 = human photoreceptor-specific nuclear receptor agonism; 360,000 compounds, 0.35% hits; AID 602229; inhibition of corepressor binding, % at 3.98 µM; CHO-S Gal4-NCOR/VP16-NR2E3 two-hybrid, luciferase;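 active = inhibition above the mean of all tested compounds plus 3 SD, cut at about 70% in these data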;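 note: 0% = DMSO with NR2E3 transfected cells and 100% = cells lacking NR2E3 construct; higher means lower luciferase signal from less NR2E3 corepressor binding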
GalR3 antag = blocks the human galanin receptor 3; AID 651719; HEK293 GalR3-CNG cAMP membrane potential fluorescence; galR3 body fused to GalR1 C-terminus; O60755; inhibition, % at 3 µM; 360,000 compounds, 0.44% hits;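 active = inhibition above the screen-wide average plus 3 SD, cut at about 13% in these data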;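 note: forskolin and galanin both at EC90 stimulate the cells; cAMP rise reported by CNG channel membrane potential dye signal; 0% = forskolin plus galanin with DMSO and 100% = forskolin alone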
Target sequence (O60755 1-299 limits assumed): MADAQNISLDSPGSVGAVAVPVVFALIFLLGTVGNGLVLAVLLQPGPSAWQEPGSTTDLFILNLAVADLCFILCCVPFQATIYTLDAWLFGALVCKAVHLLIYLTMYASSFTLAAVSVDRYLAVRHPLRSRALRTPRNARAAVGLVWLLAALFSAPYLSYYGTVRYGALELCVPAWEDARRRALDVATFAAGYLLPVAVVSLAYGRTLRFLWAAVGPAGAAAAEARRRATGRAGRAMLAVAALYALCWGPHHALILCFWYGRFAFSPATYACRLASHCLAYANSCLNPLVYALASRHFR
PG9 binder conf = PG9 antibody binding, confirmed; shares compounds with PG9 Ab binder; TR-FRET PG9 antibody binding, biochemical; inhibition, % at 6.7 µM; 1,500 compounds, 90% hits; in the data active = inhibition above about 9%
PGV04 counter = PGV04 control antibody binding, counter-screen. TR-FRET PGV04 antibody-gp120 binding, biochemical. inhibition, % at 6.7 µM. shares compounds with PG9 Ab binder. 1,500 compounds, 95% hits; in the data active = inhibition above about 9.5%
PG9 bind DR = PG9 antibody binding, dose response; shares compounds with PG9 Ab binder; 95 tested, under 10 active; TR-FRET PG9 antibody-gp120 binding inhibition; IC50, µM; AID 651848; in the data active = IC50 below about 10 µM
PGV04 binding DR = binds control antibody PGV04 in PG9 counter-screen; TR-FRET binding to control antibody PGV04; IC50, µM; AID 651937; 95 compounds, 20% hits; shares compounds with PG9 Ab binder
PG126 DR counter = binds control antibody PG126 in PG9 counter-screen; shares compounds with PG9 Ab binder; IC50, µM; 95 compounds, 20% hits; TR-FRET binding to antibody PG126, counterscreen
NR1D1 mod conf = confirmation of modulators of human Rev-erb alpha DNA binding; shares compounds with Rev-erbA mod; activation, % at 25 µM; Rev-erb alpha FITC-DNA binding, fluorescence polarization, 90 min; 3,000 compounds, 61% hits;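 active = activation at or above a set limit, or at least 3 SD above the negative control mean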;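 note: 0% = 35 nM protein with DMSO and 100% = 750 nM protein high control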
RORg DNA counter = counter-screen for Rev-erb alpha modulators: RORgamma DNA binding. purified RORgamma protein-FITC-DNA binding, fluorescence polarization. 910 compounds, 8% hits. shares compounds with Rev-erbA mod. IC50, µM;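 active = Compounds whose fitted half-maximal concentration for disrupting protein-DNA binding is below 10 micromolar; the record names Rev-erb in its text, so the target is in doubt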
Starred values were filed as active, the others as inactive; i = inactive; nt = no result shown. This is a sample that favours compounds with a hit; in the whole collection about 1.8% have one here. Cut-off read from the data, not from the text of the source, unless noted: active = IC50 below about 9 µM; inactive = the rest.

SMILES | Rev-erbA mod | PG9 Ab binder | NR2E3 ag-1 | NR2E3 ag-2 | GalR3 antag | PG9 binder conf | PGV04 counter | NR1D1 mod conf | others
Cn1c2ccccc2n2c(=O)cc(-c3ccccc3)c(C#N)c12 | 44* | 9.7* | 2 | -24 | -1 | 16* | 20* | 21*
COc1ccc(C(=O)Nc2nc3ccc(S(C)(=O)=O)cc3s2)cc1OC | 30* | 22* | 1 | -6 | 0 | 28* | 40* | 25*
Cc1ccc(S(=O)(=O)c2c(N)n(CCCO)c3nc4ccccc4nc23)cc1 | 2 | -1 | 3 | 4 | -3 | nt | nt | nt
COC(=O)CSc1nc(C)c(C(=O)Nc2ccccc2C)c(-c2ccc(Cl)cc2)c1C#N | 26* | 9.1* | -1 | -17 | 1 | 7 | 16* | 11
CC1(C)CC(=O)C=C(c2ccc(Oc3ccccc3)cc2)C1=O | 2 | 0 | nt | -22 | -7 | nt | nt | nt
CCOC(=O)c1cccc(N/C=C/C(=O)c2ccc(OC)c(OC)c2)c1 | -6 | 0 | 4 | -192 | 8 | nt | nt | nt
O=C(O)c1cc2ccccc2c2c1C(=O)c1ccccc1-2 | 5 | -6 | nt | -3 | 0 | nt | nt | nt
CCc1cc2c(C)ccc(C)c2nc1SCC(=O)Nc1c(C)[nH]c(=O)[nH]c1=O | -3 | 3 | 0 | 26 | 2 | nt | nt | nt
Cc1nc(SCC(=O)Nc2ccc(F)cc2)c(C#N)c(C)c1CC(=O)c1ccc(Br)cc1 | 70* | 8.7* | 1 | -11 | -5 | 26* | 35* | 16
CC(=O)c1ccc(Nc2ncnc3ccc(Br)cc23)cc1 | 121* | 11* | nt | -11 | -5 | 20* | 56* | 119* | RORg DNA counter=>40
O=C(Nc1ccc2c(c1)OCO2)c1ccccn1 | -1 | -2 | 5 | -149 | -5 | nt | nt | nt
Cc1sc2nc(SCC(=O)NCc3ccco3)n(-c3ccccc3)c(=O)c2c1C | 102* | 51* | 1 | -10 | -4 | 58* | 75* | 85*
Cc1ccc(NC(=O)Nc2nc3ccc(S(C)(=O)=O)cc3s2)cc1 | 19* | 34* | nt | 9 | 1 | 31* | 42* | 8
Cc1cccc(C(=O)Nc2nc3ccc(S(C)(=O)=O)cc3s2)c1 | 36* | 34* | nt | -148 | -11 | 15* | 38* | 22*
Cc1ccc(S(=O)(=O)Nc2cccc3ncccc23)cc1 | -3 | 0 | 0 | 13 | -4 | nt | nt | nt
COc1ccc2cc1Oc1cc3c(cc1OC)CC[N+](C)(C)[C@H]3Cc1ccc(cc1)Oc1c(OC)c(OC)cc3c1[C@@H](C2)[N+](C)(C)CC3 | -4 | nt | nt | nt | nt | nt | nt | nt
O=C(NCC(c1cccs1)N1CCOCC1)c1cc(F)cc(F)c1 (centres undefined) | 4 | 1 | nt | -17 | -7 | nt | nt | nt
CCOc1cccc(C2C(C(=O)c3ccc(C)o3)=C(O)C(=O)N2c2nccs2)c1 (centres undefined) | -2 | 6 | 19 | -6 | -1 | nt | nt | nt
CCOc1ccc(CC(=O)Nc2sc(Cc3ccccc3)cc2C(N)=O)cc1OCC | 69* | 55* | -2 | -1 | -5 | 14* | 21* | 43* | RORg DNA counter=2.5*
C[C@@H]1COc2cc(N3CCCC3)ccc2S(=O)(=O)N1C | -5 | nt | nt | nt | nt | nt | nt | nt
COC1C(CO)OC(n2c3c(Cl)cccc3c3c4c(c5c6cccc(Cl)c6[nH]c5c32)C(=O)NC4=O)C(O)C1O (centres undefined) | 111* | 72* | nt | 20 | -4 | 56* | 68* | 173* | RORg DNA counter=>40
COc1cc(NC(=O)c2ccccc2)c(C)cc1NC(=O)CSc1nnc(-c2ccco2)n1Cc1ccco1 | -13 | nt | nt | nt | nt | nt | nt | nt
COc1ccc(Cn2ccc3ccc(-c4ccc5ccn(C(=O)c6ccccc6)c5c4)cc32)cc1 | -15 | nt | nt | nt | nt | nt | nt | nt
CCCCCCCCN1C(=O)[C@@H](CC(=O)NCCCOCCCC)C[C@@]2(C(=O)OC)C1=C[C@H](C(C)(C)C)O[C@@H]2C | 6 | 0 | nt | nt | 1 | nt | nt | nt
COC(=O)[C@]12C[C@H](CC(=O)N3CCSCC3)C(=O)N(Cc3ccc(Cl)cc3Cl)C1=C[C@H](COCc1ccccc1)O[C@@H]2C | -7 | nt | nt | nt | nt | nt | nt | nt
SMILES | Rev-erbA mod | PG9 Ab binder | NR2E3 ag-1 | NR2E3 ag-2 | GalR3 antag | PG9 binder conf | PGV04 counter | NR1D1 mod conf | others
CC(=O)c1c(C(C)=O)c(C)n(-c2ccc(C(=O)O)cc2)c1C | -5 | -1 | -2 | -25 | 0 | nt | nt | nt
COc1ccccc1NC(=O)c1sc2ncn(Cc3ccccc3C)c(=O)c2c1C | 62* | 52* | 6 | 22 | -3 | 55* | 74* | 23*
N#Cc1c(-c2cccs2)cc(C2CC2)nc1SCC(N)=O | 52* | 8.7* | 8 | -4 | 1 | 18* | 27* | 47* | RORg DNA counter=>40
O=C(OCc1cn(Cc2ccc(F)cc2)nn1)N1CCCC1 | 2 | nt | nt | nt | nt | nt | nt | nt
Cc1cc(-n2c(SCC(=O)Nc3ccc(Br)cc3)nc3n[nH]c(C)c3c2=N)ccc1Cl | 37* | 24* | 1 | -27 | -7 | 21* | 29* | 22*
CCc1ccccc1NC(=O)COc1ccc2oc(-c3ccc(OC)cc3)cc(=O)c2c1 | 27* | 18* | 0 | 0 | -2 | 78* | 48* | 0 | PG9 bind DR=>67;PGV04 binding DR=3.7*;PG126 DR counter=3.6*
CCOc1ccc(NC(=O)CNC(=O)c2nn(-c3ccc(OC)c(OC)c3)c(=O)c3ccccc23)cc1 | 111* | 40* | i | -8 | -2 | 23* | 61* | 91* | RORg DNA counter=>40
COc1ccc(NC(=S)N2CCCC2)cc1 | -2 | -3 | 2 | -36 | -2 | nt | nt | nt
Cc1sc2nc(Cc3ccccc3)[nH]c(=O)c2c1-c1ccccc1 | 70* | 35* | 14 | 7 | 5 | 44* | 65* | 87* | RORg DNA counter=i
Cc1cc(-n2c(SCC(=O)Nc3ccc(F)c(F)c3)nc3n[nH]c(C)c3c2=N)ccc1Cl | 51* | 21* | 1 | 14 | 4 | 6 | 8 | 27*
N#Cc1cc2c(nc1SCc1ccccc1)CCCC2 | 28* | 36* | 0 | 0 | 2 | 44* | 76* | 21*
CCCC1CCC2(CC1)CCC2OC(=S)Nc1ccc(Cl)cc1 (centres undefined) | -1 | nt | nt | nt | nt | nt | nt | nt

Screening data: PubChem, several laboratories
